The text below walks through data of ChEMBL document CHEMBL1128370, “Novel NMDA antagonists: replacement of the pyridinium ring of 6,11-ethanobenzo[b]quinolizinium cations with heteroisoquinolinium cations” (J Med Chem, 1995).

pIC50, pKi: −log10 of the molar value.

One experiment deals with Glutamate NMDA receptor. The experiment can be described thus: Binding affinity against phencyclidine (PCP) site of N-methyl-D-aspartate glutamate receptor from rat brain, using [3H]- TCP as radioligand. In short, it runs like this:
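Male Sprague-Dawley rat whole-brain membranes, washed by repeated homogenization/centrifugation in 50 mM Tris-HCl pH 7.7, frozen at -70 °C, assayed in 5 mM Tris-HCl at 0.5 mg protein/tube. [3H]TCP about 1 nM final with varying compound concentrations, 25 min at room temperature. Nonspecific binding with 100 μM PCP. Filtration, scintillation counting, Ki calculated. At least three determinations in triplicate.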

The nature of experiment [1]: Neuroprotection was determined against NMDA induced cell death in cultured mouse cortical neuron. The class given is functional. In a few lines: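 Primary cortical neurons from Swiss-Webster mouse embryos at 16 days post conception, trypsinized, plated at 50 000 cells/well, cytosine arabinoside from day 5, used on day 13. Cells were washed and exposed 30 min to 500 µM NMDA with or without varying concentrations of test agent in MEM, then returned to MEM alone. MK-801 10 µM served as positive control.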

At Glutamate NMDA receptor, `Cn1nc[n+]2c1C1c3ccccc3C2CC1(c1ccoc1)c1ccoc1` (configuration not stated) gave a pKi of 7.85.

On Glutamate NMDA receptor, `c1ccc(-n2cc[n+]3c2C2c4ccccc4C3CC2(c2ccoc2)c2ccoc2)cc1` (configuration not stated) had a pKi of 7.28.

Turning to `c1ccc2c(c1)C1CC(c3ccoc3)(c3ccoc3)C2c2scc[n+]21` (configuration not stated), the pKi on Glutamate NMDA receptor was 8.54. The pIC50 in experiment [1] is 7.30.

Regarding `c1ccc2c(c1)C1CC(c3ccoc3)(c3ccoc3)C2c2cccc[n+]21` (configuration not stated), the pIC50 in experiment [1] was 7.35.

For the molecule `C1=C[N+]2=C(C1c1cccc3ccccc13)C1c3ccccc3C2CC1(c1ccoc1)c1ccoc1` (configuration not stated), the pKi at Glutamate NMDA receptor was 6.48.

At Glutamate NMDA receptor, `c1ccc(C(c2ccccc2)n2cc[n+]3c2C2c4ccccc4C3CC2(c2ccoc2)c2ccoc2)cc1` (configuration not stated) gave a pKi of 6.51.

Consider `CCOC1(OCC)C2c3ccccc3C([n+]3ccn(Cc4ccccc4)c32)C1(C)C` (configuration not stated), for which the pKi at Glutamate NMDA receptor was 8.00.

The molecule `CCCCn1cc[n+]2c1C1c3ccccc3C2CC1(c1ccoc1)c1ccoc1` (configuration not stated) gave a pKi on Glutamate NMDA receptor of 7.44.

Take `c1ccc2c(c1)C1CC(c3ccoc3)(c3ccoc3)C2c2n(Cc3ccc4ccccc4c3)cc[n+]21` (configuration not stated): the pKi at Glutamate NMDA receptor is 6.48.

As to `CCOC1(OCC)C2c3ccccc3C([n+]3ccccc32)C1(C)C` (configuration not stated), the pIC50 in experiment [1] was 7.22.

On Glutamate NMDA receptor, `c1ccc(CCCn2cc[n+]3c2C2c4ccccc4C3CC2(c2ccoc2)c2ccoc2)cc1` (configuration not stated) gave a pKi of 7.17.

Molecule `CCOC1(OCC)C2c3ccccc3C([n+]3ccsc32)C1(C)C` (configuration not stated) showed a pKi on Glutamate NMDA receptor of 8.21. Moreover, the negative-log IC50 (pIC50) in experiment [1] is 6.76.

`CCOC1(OCC)C2c3ccccc3C([n+]3ccn(C)c32)C1(C)C` (configuration not stated) gave a pKi on Glutamate NMDA receptor of 8.09. The negative-log IC50 (pIC50) in experiment [1] was 7.28.

`Cn1cc[n+]2c1C1c3ccccc3C2CC1(c1ccoc1)c1ccoc1` (configuration not stated) showed a pKi on Glutamate NMDA receptor of 8.54. Further, the pIC50 in experiment [1] is 6.59.

`CCOC1(OCC)C2c3ccccc3C([n+]3cnn(C)c32)C1(C)C` (configuration not stated) showed a pKi on Glutamate NMDA receptor of 7.52.

At Glutamate NMDA receptor, `c1ccc(Cn2cc[n+]3c2C2c4ccccc4C3CC2(c2ccoc2)c2ccoc2)cc1` (configuration not stated) gave a pKi of 8.11. Further, in experiment [1], the pIC50 is 7.38.

Take `C[C@]12N[C@H](Cc3ccccc31)c1ccccc12` [DIZOCILPINE]: in experiment [1], the pIC50 is 7.17.

Usually pKi stands for the Ki on a negative log10 scale, so that one unit is a factor of ten. Lower therefore signals a high Ki. By pIC50 is commonly meant the negative decadic logarithm of the IC50, by convention in mol/L. Low values mean a high IC50, high ones a low IC50.
